In ChEMBL document CHEMBL1135744, “Design, synthesis, and structure-activity relationship of 6-alkynylpyrimidines as potent adenosine kinase inhibitors” (J Med Chem, 2002):
The source made the active and inactive calls. The rule behind the calls is not given here.

Experiments:
[1] = molecular target: Adenosine kinase (Rattus norvegicus, UniProt Q64640); test: Evaluated in vitro for inhibitory activity against Adenosine kinase (AK)
Summary of the method: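 Rat brain cytosol was the adenosine kinase source. The mix held 64 mM Tris-HCl pH 7.5, 0.2 mM MgCl2, 1 mM ATP and 0.2 μM [U-14C]ADO or [2-3H]ADO, incubated 15 min at 23 °C. Aliquots were spotted onto DE-81 anion-exchange disks, washed in 2 mM ammonium formate, rinsed and dried. Bound radioactivity was counted by scintillation.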

[2] = organism: Rattus norvegicus; test: Antihyperalgesic effect in the carrageenan induced thermal hyperalgesia model; assay type: functional
[3] = organism: Rattus norvegicus; test: Nociceptive paw flinching in rats assessed 30 min following an intraplantar injection of 5% formalin into the right hind paw.; assay type: functional; conditions: 0.5 h
Summary of the method: (§1)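 Rats received an intraplantar injection of 5% formalin (50 μL) into the right hindpaw, and nociceptive flinching was scored 30 min afterward. Data are mean ± SEM, n = 6-8 per dose group.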

[4] = system: IMR-32; test: Evaluated in vitro for the inhibition of Adenosine (ADO) phosphorylation in intact IMR-32 human neuroblastoma cells.; assay type: functional, cell-based
Summary of the method: (§2)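 IMR-32 human neuroblastoma cells were preincubated 10 min with compound (10^-11 to 10^-4 M), then given [U-14C]ADO (added as a 2 μM solution) for 20 min. Buffer was aspirated and cells were snap-frozen in liquid nitrogen, then thawed 20 min at room temperature. Supernatant was spotted on DE-81 disks, washed and counted by scintillation.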

[5] = system: IMR-32; test: Evaluated in vitro for the inhibition of Adenosine (ADO) phosphorylation in intact cells.; assay type: functional, cell-based; conditions: Homo sapiens; summary of the method: as §2
[6] = system: Rattus norvegicus; test: Antihyperalgesic effect in the carrageenan induced thermal hyperalgesia model uM/Kg; assay type: functional, organism-based
[7] = system: Rattus norvegicus; test: Nociceptive paw flinching in rats assessed 30 min following an intraplantar injection of 5% formalin into the right hind paw.; NA=not active uM/Kg; assay type: functional, organism-based; summary of the method: as §1
[8] = system: Rattus norvegicus; test: Nociceptive paw flinching in rats assessed 30 min following an intraplantar injection of 5% formalin into the right hind paw; NA=not active uM/Kg; assay type: functional, organism-based; summary of the method: as §1

Chain of Adenosine kinase (Q64640 whole entry): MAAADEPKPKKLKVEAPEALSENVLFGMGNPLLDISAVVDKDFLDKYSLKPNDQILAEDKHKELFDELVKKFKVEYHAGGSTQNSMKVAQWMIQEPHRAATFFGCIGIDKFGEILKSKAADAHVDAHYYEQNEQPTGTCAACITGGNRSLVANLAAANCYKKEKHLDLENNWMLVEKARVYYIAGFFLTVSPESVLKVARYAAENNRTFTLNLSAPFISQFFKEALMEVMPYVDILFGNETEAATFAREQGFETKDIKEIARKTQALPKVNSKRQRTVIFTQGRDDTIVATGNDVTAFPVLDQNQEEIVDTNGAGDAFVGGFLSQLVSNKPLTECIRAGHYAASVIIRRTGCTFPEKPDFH

Compound	IC50 [1]	IC50 [4]	IC50 [5]	other results
CN(Cc1ccccc1)c1c(N)ncnc1C#Cc1ccc(N2CCOCC2)nc1	30 nM	124 nM		ED50 [2]: 10 µmol/kg; ED50 [3]: 10 µmol/kg
Nc1ncnc(C#Cc2ccc(N3CCOCC3)nc2)c1Cc1ccccc1	40 nM	700 nM		ED50 [3]: 30 µmol/kg
CN(Cc1cccc(Cl)c1)c1c(N)ncnc1C#Cc1ccc(N2CCOCC2)nc1	22 nM		225 nM	NA [6]: inactive; NA [7]: inactive
Nc1cc(C#Cc2ccc(N3CCOCC3)nc2)ncn1	120 nM	> 1000 nM		
Nc1ncnc(C#Cc2ccc(N3CCOCC3)nc2)c1CN1CCc2ccccc2C1	40 nM	1000 nM		
Nc1ncnc(C#Cc2ccc(N3CCOCC3)nc2)c1CCCCc1ccccc1	45 nM		> 1000 nM	
CN(Cc1ccc(Cl)c(Cl)c1)c1c(N)ncnc1C#Cc1ccc(N2CCOCC2)nc1	200 nM		345 nM	
CN(c1cccc(Br)c1)c1c(N)ncnc1C#Cc1ccc(N2CCOCC2)nc1	28 nM	280 nM		
CN(Cc1ccccc1C(F)(F)F)c1c(N)ncnc1C#Cc1ccc(N2CCOCC2)nc1	40 nM		276 nM	
CN(Cc1ccc2ccccc2c1)c1c(N)ncnc1C#Cc1ccc(N2CCOCC2)nc1	246 nM	388 nM		
Cc1ccccc1CN(C)c1c(N)ncnc1C#Cc1ccc(N2CCOCC2)nc1	6 nM	94 nM		NA [6]: inactive; NA [8]: inactive
CN(Cc1ccc(Br)cc1)c1c(N)ncnc1C#Cc1ccc(N2CCOCC2)nc1	90 nM		515 nM	
Nc1ncnc(C#Cc2ccc(N3CCOCC3)nc2)c1Cc1cccc(Br)c1	22 nM	1000 nM		
CN(Cc1ccccc1Cl)c1c(N)ncnc1C#Cc1ccc(N2CCOCC2)nc1	15 nM	100 nM		ED50 [2]: 3 µmol/kg; ED50 [3]: 10 µmol/kg
CN(Cc1ccc(Cl)cc1)c1c(N)ncnc1C#Cc1ccc(N2CCOCC2)nc1	106 nM		360 nM	

Stronger by IC50 [1], values ahead:

IC50 [1]	IC50 [4]	IC50 [5]	Compound	other results
2.5 nM	70 nM		Nc1ncnc(C#Cc2ccc(N3CCOCC3)nc2)c1CCCc1ccccc1	ED50 [2]: > 30 µmol/kg; ED50 [3]: 8 µmol/kg
3.5 nM		580 nM	Nc1ncnc(C#Cc2ccc(N3CCOCC3)nc2)c1CCCc1cccc(Br)c1	
5 nM	146 nM		CN(Cc1ccccc1Cl)Cc1c(N)ncnc1C#Cc1ccc(N2CCOCC2)nc1	ED50 [2]: > 30 µmol/kg; ED50 [3]: 30 µmol/kg
4 nM	94 nM		Nc1ncnc(C#Cc2ccc(N3CCOCC3)nc2)c1CCCc1cccnc1	NA [7]: inactive
4 nM	46 nM		Nc1ncnc(C#Cc2ccc(N3CCOCC3)nc2)c1CCCc1ccncc1	NA [7]: inactive; ED50 [2]: 46 µmol/kg
2 nM		565 nM	Nc1ncnc(C#Cc2ccc(N3CCOCC3)nc2)c1CCCc1ccc(Br)cc1	
4.5 nM		220 nM	Nc1ncnc(C#Cc2ccc(N3CCOCC3)nc2)c1CCc1ccccc1	
3.5 nM	198 nM		COc1ccc(CCCc2c(N)ncnc2C#Cc2ccc(N3CCOCC3)nc2)cc1	ED50 [2]: > 30 µmol/kg; ED50 [3]: 20 µmol/kg
5 nM		725 nM	CN(Cc1cccc(Br)c1)c1c(N)ncnc1C#Cc1ccc(N2CCOCC2)nc1	
2 nM	118 nM		CN(Cc1ccccc1)Cc1c(N)ncnc1C#Cc1ccc(N2CCOCC2)nc1	NA [7]: inactive; ED50 [2]: 5 µmol/kg
2.5 nM		188 nM	Nc1ncnc(C#Cc2ccc(N3CCOCC3)nc2)c1CCCc1ccccc1Cl	
